Among the data in ChEMBL document CHEMBL1124652, “Resolved 6,7,8,9-tetrahydro-N,N-dimethyl-3H-benz[e]indol-8-amine: central dopamine and serotonin receptor stimulating properties” (J Med Chem, 1989) are ED50, IC50 and Motor activity values, retold here.

Activity calls are given as the source filed them. The rule behind the calls is not given here.

The ED50 is the dose at which the effect has come halfway, by size or by number of responders. By IC50 is commonly meant the concentration that inhibits the measured activity by half. Low values mean greater potency, high ones weaker potency.

For assay [1], the species on record is Rattus norvegicus. In words: […]. The assay is classed as functional, organism-based. The note with it: Striatum.
The test system of assay [2] is Rattus norvegicus. Put plainly: Effect on Dopa accumulation upon subcutaneous administration in the hemispheres of rat brain; I - inactive at highest dose (50 umol/kg). Type of assay: functional, organism-based.
For assay [3], the system named is Rattus norvegicus. Put plainly: Effect on Dopa accumulation upon subcutaneous administration in the limbic system of rat brain; I - inactive at highest dose (50 umol/kg). Type of assay: functional, organism-based.
For assay [4], the system named is Rattus norvegicus. In words: Effect of compound on 5-Hydroxy transaminase accumulation upon subcutaneous administration in the limbic system of rat brain. Type of assay: functional. The note with it: sc. Put shortly:
(§1)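 Male Sprague-Dawley rats (200-300 g) were dosed subcutaneously at 5 mL/kg with neutral-pH solutions. Dose-response curves used four to six dose levels (n = 4) per substance and per brain area, up to 50 μmol/kg. 5-HTP was measured in dissected brain regions by HPLC with electrochemical detection, and ED50 values were derived from the curves.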

Assay [5] concerns Rattus norvegicus. Put plainly: Effect of compound on 5-Hydroxy transaminase accumulation upon subcutaneous administration in the corpus striatum of rat brain. The note with it: sc. Type of assay: functional. Summed up: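 Male Sprague-Dawley rats (200-300 g) received the compound subcutaneously at 5 mL/kg in neutral-pH solution, at four to six dose levels up to 50 μmol/kg (n = 4 per dose). 5-HTP in the corpus striatum was measured by HPLC with electrochemical detection. A separate dose-response curve per substance and brain area gave ED50 values.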

For assay [6], the system named is Rattus norvegicus. In words: Effect of compound on 5-Hydroxy transaminase accumulation upon subcutaneous administration in the hemisphere of rat brain. The note with it: sc. Type of assay: functional. Put shortly:
as §1

Assay [7] addresses T1, D(1A) dopamine receptor (Rattus norvegicus, UniProt P18901). In words: In vitro binding activity against dopamine D1 receptor from homogenized rat brain, using [3H]SCH-23390 as the radioligand. Summed up:
(§2)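 Rat striatal membranes prepared in 50 mM potassium phosphate pH 7.4 and centrifuged at 25000g. Incubated with 0.2 nM [3H]SCH 23390 (1 mg original tissue) for 60 min at 30 °C, then separated by rapid filtration. Specific binding defined with 1 μM cis-(Z)-flupentixol.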

For assay [8], the target named is T2, D(2) dopamine receptor (Rattus norvegicus, UniProt P61169). In words: In vitro binding activity against Dopamine receptor D2 from homogenized rat brain, using [3H]spiperone as the radioligand. Summed up:
(§3)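 Rat striatal membranes in 50 mM potassium phosphate buffer (pH 7.4 at 25 °C), pellets homogenized in 1300 volumes. Incubated with 0.5 nM [3H]spiperone (3 mg original tissue) for 10 min at 37 °C, then terminated by rapid vacuum filtration and counted by liquid scintillation. Nonspecific binding defined with 10 μM 6,7-ADTN; specific binding 70-80% of total.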

For assay [9], the system named is Rattus norvegicus. In words: Effect of compound on 5-Hydroxy tryptamine accumulation upon subcutaneous administration in the limbic system of rat brain. The assay is classed as functional. The note with it: sc.
Assay [10] has as its system Rattus norvegicus. Put plainly: Effect on Dopa accumulation upon subcutaneous administration in the hemispheres of rat brain (partial response). The assay is classed as functional. The note with it: sc.
For assay [11], the system named is Rattus norvegicus. Put plainly: Effect on Dopa accumulation upon subcutaneous administration in the limbic system of rat brain. The assay is classed as functional. The settings on record: sc.
Assay [12] has as its target T1, D(1A) dopamine receptor. In words: In vitro binding activity against dopamine receptor D1 from homogenized rat brain, using [3H]SCH-23390 as the radioligand. Summed up: as §2
The subject of assay [13] is Rattus norvegicus. Put plainly: Effect on motor activity in rats at a dose of 2 uM/Kg. Type of assay: functional.
In assay [14] the test system is Rattus norvegicus. In words: Effect of compound on 5-Hydroxy tryptamine accumulation upon subcutaneous administration in the corpus striatum of rat brain. The settings on record: sc. Type of assay: functional.
For assay [15], the system named is Rattus norvegicus. Put plainly: Effect of compound on 5-Hydroxy tryptamine accumulation upon subcutaneous administration in the hemisphere of rat brain. Type of assay: functional. The note with it: sc.
Assay [16] concerns Rattus norvegicus. Put plainly: Effect on Dopa accumulation upon subcutaneous administration in the corpus striatum of rat brain. The assay is classed as functional. The settings on record: sc.
In assay [17] the test system is Rattus norvegicus. In words: Effect on motor activity in rats at a dose of 4 uM/Kg. The assay is classed as functional.
In assay [18] the test system is Rattus norvegicus. Put plainly: Effect of compound on 5-Hydroxy tryptamine accumulation upon subcutaneous administration in the hemisphere of rat brain (partial response). Type of assay: functional. The settings on record: sc.
The target in assay [19] is T2, D(2) dopamine receptor. Put plainly: In vitro binding activity against dopamine receptor D2 from homogenized rat brain, using [3H]spiperone as the radioligand. Put shortly:
as §3

Assay [20] addresses T1, D(1A) dopamine receptor. Put plainly: In vitro binding activity against Dopamine receptor D1 from homogenized rat brain, using [3H]SCH-23390 as the radioligand. Put shortly:
as §2

Assay [21] has as its target T3, 5-hydroxytryptamine receptor 1A (Rattus norvegicus, UniProt P19327).
T3 sequence (P19327 whole entry): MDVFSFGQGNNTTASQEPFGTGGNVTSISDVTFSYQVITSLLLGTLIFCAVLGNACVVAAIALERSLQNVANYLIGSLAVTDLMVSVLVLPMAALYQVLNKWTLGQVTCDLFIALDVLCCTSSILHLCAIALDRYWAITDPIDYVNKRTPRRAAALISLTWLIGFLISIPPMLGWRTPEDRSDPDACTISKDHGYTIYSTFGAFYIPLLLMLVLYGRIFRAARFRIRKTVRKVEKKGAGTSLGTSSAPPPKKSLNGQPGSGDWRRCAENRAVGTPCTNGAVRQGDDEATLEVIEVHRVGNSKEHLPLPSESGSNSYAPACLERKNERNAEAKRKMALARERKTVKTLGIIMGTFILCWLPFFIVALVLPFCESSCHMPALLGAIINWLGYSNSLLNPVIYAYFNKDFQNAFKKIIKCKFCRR
In words: In vitro binding activity against 5-hydroxytryptamine 1A receptor from homogenized rat brain, using [3H]-8-OH-DPAT as the radioligand. Put shortly: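 Whole rat brain minus brainstem and cerebellum, homogenized in 50 mM Tris pH 8.0 with 120 mM NaCl, 4 mM CaCl2 and 4 mM MgCl2. Membranes preincubated 10 min at 37 °C, then resuspended with 10 μM pargyline. Incubated in triplicate with 1 nM [3H]-8-OH-DPAT (0.1% ascorbic acid) for 15 min at 37 °C, then filtered. Nonspecific binding defined with 10 μM 5-HT. IC50 from semilog linear regression.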

Assay [22] relates to Rattus norvegicus. Put plainly: Effect of compound on 5-Hydroxy transaminase accumulation upon subcutaneous administration in the corpus striatum of rat brain; I - inactive at highest dose (50 umol/kg). Type of assay: functional, organism-based.
In assay [23] the test system is Rattus norvegicus. Put plainly: Effect of compound on 5-Hydroxy transaminase accumulation upon subcutaneous administration in the hemisphere of rat brain; I - inactive at highest dose (50 umol/kg). Type of assay: functional, organism-based.
Assay [24] relates to Rattus norvegicus. Put plainly: Effect of compound on 5-Hydroxy transaminase accumulation upon subcutaneous administration in the limbic system of rat brain; I - inactive at highest dose (50 umol/kg). Type of assay: functional, organism-based.
Assay [25] has as its system Rattus norvegicus. Put plainly: Effect on motor activity in rats at a dose of 12.5 uM/Kg. Type of assay: functional.
For assay [26], the system named is Rattus norvegicus. Put plainly: Effect on Dopa accumulation upon subcutaneous administration in the hemispheres of rat brain. Type of assay: functional. The note with it: sc.

T1 sequence (P18901 whole entry): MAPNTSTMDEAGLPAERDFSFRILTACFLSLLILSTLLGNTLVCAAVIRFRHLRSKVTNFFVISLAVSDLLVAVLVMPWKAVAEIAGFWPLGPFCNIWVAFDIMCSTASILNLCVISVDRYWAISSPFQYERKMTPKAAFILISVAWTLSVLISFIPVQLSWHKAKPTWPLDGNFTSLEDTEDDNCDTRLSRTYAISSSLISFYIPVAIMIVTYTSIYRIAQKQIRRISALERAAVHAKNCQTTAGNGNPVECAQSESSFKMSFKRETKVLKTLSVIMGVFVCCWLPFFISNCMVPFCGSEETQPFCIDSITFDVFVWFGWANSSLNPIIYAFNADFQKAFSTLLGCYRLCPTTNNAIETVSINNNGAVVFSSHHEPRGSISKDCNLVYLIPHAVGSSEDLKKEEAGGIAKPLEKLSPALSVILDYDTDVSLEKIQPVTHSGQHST
T2 sequence (P61169 whole entry): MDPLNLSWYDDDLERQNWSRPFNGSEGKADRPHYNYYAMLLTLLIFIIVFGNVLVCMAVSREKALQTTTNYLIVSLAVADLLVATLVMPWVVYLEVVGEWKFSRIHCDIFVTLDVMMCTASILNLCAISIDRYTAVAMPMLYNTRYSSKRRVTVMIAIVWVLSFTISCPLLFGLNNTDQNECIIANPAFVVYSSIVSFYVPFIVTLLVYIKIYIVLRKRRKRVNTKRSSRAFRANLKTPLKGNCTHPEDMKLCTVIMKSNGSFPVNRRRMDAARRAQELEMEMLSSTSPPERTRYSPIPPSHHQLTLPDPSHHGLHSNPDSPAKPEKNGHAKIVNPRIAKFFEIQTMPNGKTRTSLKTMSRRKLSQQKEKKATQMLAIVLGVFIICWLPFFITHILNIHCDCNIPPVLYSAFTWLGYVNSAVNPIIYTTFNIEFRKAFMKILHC

With `CCCN(CCC)[C@H]1CCc2cccc(O)c2C1`, the ED50 result in the assay filed under Rattus norvegicus [1], with Rattus norvegicus [2] and in the assay with Rattus norvegicus [3] was “inactive” throughout. The ED50 was found to be 0.061 µmol/kg with Rattus norvegicus [4], 0.065 µmol/kg in the assay with Rattus norvegicus [5] and 0.077 µmol/kg with Rattus norvegicus [6].

Take `CCCN(CCC)C1CCc2cccc(O)c2C1` (racemic) [8-OH-DPAT]: the IC50 at D(1A) dopamine receptor [7] is above 100 µM; at D(2) dopamine receptor [8] it was 5.76 µM.

In the case of `CN(C)[C@@H]1CCc2ccc3[nH]ccc3c2C1`, the ED50 in the assay on Rattus norvegicus [9] amounted to 0.4 µmol/kg; with Rattus norvegicus [10], 2 µmol/kg; with Rattus norvegicus [11], 0.3 µmol/kg; in the assay on Rattus norvegicus [14], 0.1 µmol/kg; in the assay with Rattus norvegicus [15], 0.4 µmol/kg; in the assay on Rattus norvegicus [16], 0.4 µmol/kg. At D(1A) dopamine receptor [12], this molecule yielded an IC50 of 20.4 µM. Also, the Motor activity with Rattus norvegicus [13] is 130 accumulated counts 30min-1.

For `CCCN(CCC)[C@@H]1CCc2cccc(O)c2C1`, the ED50 entry in the assay listed under Rattus norvegicus [1], with Rattus norvegicus [2] and in the assay with Rattus norvegicus [3] was “inactive” throughout. Besides, the ED50 turned out to be 0.036 µmol/kg with Rattus norvegicus [4], 0.047 µmol/kg in the assay on Rattus norvegicus [5] and 0.05 µmol/kg in the assay with Rattus norvegicus [6].

With `CN(C)C1CCc2ccc3[nH]ccc3c2C1` (racemic), the ED50 in the assay with Rattus norvegicus [9] was found to be 0.3 µmol/kg; in the assay on Rattus norvegicus [10], 4 µmol/kg; in the assay with Rattus norvegicus [11] it was 0.3 µmol/kg; in the assay with Rattus norvegicus [18], 0.4 µmol/kg; with Rattus norvegicus [14], 0.2 µmol/kg; with Rattus norvegicus [16], 0.4 µmol/kg. Besides, the Motor activity in the assay with Rattus norvegicus [17] is on record as 90 accumulated counts 30min-1. For the same molecule, the IC50 at D(1A) dopamine receptor [12] turned out to be 19.7 µM.

Consider `CCN(CC)C(=O)N[C@H]1C[C@@H]2c3cccc4[nH]cc(c34)C[C@H]2N(C)C1` [TERGURIDE], for which the half-maximal inhibitory concentration (IC50) on D(2) dopamine receptor [19] came to 0.004 µM; on D(1A) dopamine receptor [20] it was 0.069 µM; in assay [21], 0.025 µM.

For `CCCN(CCC)[C@@H]1CCc2ccc(O)cc2C1`, the ED50 result in the assay with Rattus norvegicus [2], in the assay on Rattus norvegicus [22], in the assay on Rattus norvegicus [23] and in the assay with Rattus norvegicus [24] was “inactive” in each case. Besides, the ED50 in the assay with Rattus norvegicus [11] came to 0.0095 µmol/kg; in the assay with Rattus norvegicus [16] it was 0.011 µmol/kg.

With `CN(C)[C@H]1CCc2ccc3[nH]ccc3c2C1`, the ED50 in the assay with Rattus norvegicus [9] was 3.7 µmol/kg; in the assay with Rattus norvegicus [11], 4.2 µmol/kg; with Rattus norvegicus [14], 3.7 µmol/kg; in the assay with Rattus norvegicus [15] it was 3.7 µmol/kg; with Rattus norvegicus [16], 8 µmol/kg; in the assay with Rattus norvegicus [26] it was 10 µmol/kg. The IC50 on D(1A) dopamine receptor [12] was found to be 29.2 µM. In the assay on Rattus norvegicus [25], the Motor activity is on record as 22 accumulated counts 30min-1.
